Screening data (PubChem)
EBV gp42 block – EBV gp42 inhibition; Fluorescence polarization binding assay, mP read-out; 0.42% of 220,000 active; inhibition, % (tested at 21.74 µM); in the data active means inhibition above about 50%
Target sequence (Q1HVG2 whole entry, looked up): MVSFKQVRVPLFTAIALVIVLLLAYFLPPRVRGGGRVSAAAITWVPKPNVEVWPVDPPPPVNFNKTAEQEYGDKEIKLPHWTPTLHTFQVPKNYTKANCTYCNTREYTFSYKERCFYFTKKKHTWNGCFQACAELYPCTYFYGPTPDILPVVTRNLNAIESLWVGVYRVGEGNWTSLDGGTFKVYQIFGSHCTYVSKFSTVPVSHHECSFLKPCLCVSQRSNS
WT yeast gro inh – growth inhibition of WT yeast, mitochondrial fusion screen. AID 1362. inhibition, % at 10 µM. 2.1% of 190,000 active. mitochondrial fusion phenotypic screen, WT strain; in the data active means inhibition above about 58%; tested in S. cerevisiae
CHOP inh – blocks CHOP induction under ER stress | 3.8% of 220,000 active | CHO-K1 CHOP-promoter luciferase, tunicamycin-induced, 15-18 h | inhibition, % at 10 µM;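 active means compounds that reduced the stress-induced luciferase reporter signal by more than about 70% of percent inhibition, limit read from the data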;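 further: 0% = tunicamycin plus vehicle and 100% = wells without tunicamycin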
MPTP inh – inhibitors of mitochondrial permeability transition pore; inhibition, % at 10 µM; 1.4% of 360,000 active; isolated mouse mitochondria, Ca2+ swelling absorbance, 30 min;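 active means inhibition of 50% or more, scaled per plate between neutral and stimulator controls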;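 further: 0% = DMSO wells given calcium and 100% = 1 mM EGTA wells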
TbMetRS inhib – Trypanosoma brucei MetRS inhibition. 0.4% of 360,000 active. inhibition, % at 11.9 µM. purified T. brucei MetRS, ATP depletion, Kinase-Glo luminescence. AID 624268;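 active means inhibition above a per-plate cutoff of the control wells' mean inhibition plus 3 SD, cut at about 5.5% in these data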;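 further: 0% = DMSO wells median and 100% = median of wells with control inhibitor compound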
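Assay system: T. brucei methionyl-tRNA synthetase, purified | Medium: HEPES buffer with MgCl2, KCl, DTT, spermine, BSA, pyrophosphatase | Compound: 11.9 µM single point | Incubation: 15 min enzyme-compound preincubation, 2 h reaction, 10 min detection, 25 °C | Measured by: Kinase-Glo luciferase luminescence reporting remaining unconsumed ATP | Measure: % inhibition normalized to control-well medians | Replication: Singlicate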
NR3A LBD binder – modulators (binders) of human NR3A ligand-binding domain; NR3A LBD differential scanning fluorimetry, Tm shift; 0% = protein alone, 100% = glycine-bound protein; Tm shift relative to glycine control, % at 25 µM; 2.5% of 340,000 active; AID 1259313;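 active means melting temperature shift of at least 10% of the positive control shift, at one fixed dose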
Active calls of the source: *; . = no result shown. Shown are actives, neighbours in structure and some others; about 6.4% of the full set was active somewhere.

SMILES | EBV gp42 block | WT yeast gro inh | CHOP inh | MPTP inh | TbMetRS inhib | NR3A LBD binder
COc1ccc(S(=O)(=O)Nc2ccc(N3CCOCC3)cc2)cc1 | . | . | . | 0 | -1 | 1
COc1ccc(-n2cc(CN3CCCC3)c(-c3cccc(F)c3)n2)cc1 | -22 | 25 | -9 | 9 | -2 | -1
Cc1cccc2cc(CN(C(=S)NCC(C)C)C3CCCC3)c(=O)[nH]c12 | -3 | 6 | 37 | 0 | 0 | 13*
CC(C)Oc1cccc(C(=O)C2CCCN(C(=O)c3csnn3)C2)c1 (stereo not given) | -2 | 12 | -23 | -1 | 0 | -1
CN1C(=O)C2(OCC(COc3ccc(Cl)cc3)O2)c2ccccc21 (stereo not given) | -18 | 13 | 81* | -1 | 0 | .
Cn1c(Oc2ccc3c(c2)OCO3)nc2c1c(=O)n(Cc1ccccc1)c(=O)n2C | 0 | 98* | 41 | -4 | -1 | 1
Cc1cc(C)c(C(=O)O)c(Cl)n1 | -16 | -26 | 16 | 0 | -1 | 1
COc1ccc(S(=O)(=O)N(C(=O)c2ccco2)c2cc3sc(=O)oc3c3ccccc23)cc1 | -1 | 0 | 85* | 1 | -1 | -2
Cc1cccc(N2CCN(C3=NC(=O)C(Cc4ccccc4)S3)CC2)c1 (stereo not given) | -4 | 8 | 33 | 0 | -1 | -4
COc1cccc(C(=O)NOCc2ccc(C)cc2)c1OC | . | . | . | 0 | 0 | -1
CCCOc1ccc(NC(=O)CC2C(=O)N(CC)C(=S)N2Cc2cccs2)cc1 (stereo not given) | 16 | . | 93* | -1 | -1 | -1
COc1ccc(/C=N/NC(=O)CCC(=O)Nc2ccc(Br)cc2)c(OC)c1 | . | . | . | 0 | 0 | -5
CCCCCCCC#Cc1ccccc1/C=N/S(=O)c1ccc(C)cc1 (stereo not given) | -66 | 5 | 10 | . | . | 16*
COc1ccc(/C=C2\SC(=O)N(CCC(=O)Nc3ccccc3)C2=O)cc1OC | -26 | -5 | 44 | 0 | 0 | 2
Cc1cc(C)cc(NC(=S)NCc2ccc3[nH]c4c(c3c2)CCCC4)c1 | 0 | 72* | 55 | 2 | -1 | 17*
O=C(/C=C/c1ccccc1Br)c1ccc2c(c1)OCO2 | . | . | . | 0 | 0 | -2
CC1CCN(c2cc(N3CCOCC3)c(F)cc2[N+](=O)[O-])CC1 | -6 | 9 | 82* | 1 | 0 | 15*
COc1ccc(C(=O)COc2ccc3c(C)cc(=O)oc3c2)cc1 | . | . | . | 0 | -1 | 2
O=C(CSc1ccsc1[N+](=O)[O-])Nc1cc(F)ccc1F | 91* | -4 | 14 | 3 | -1 | 9
N#C/C(C(=O)N1CCCCC1)=C1\Nc2ccccc2S1 | -12 | 4 | 18 | 1 | 0 | -27
Cc1ccc(N(C)C(=O)N2CCN(S(=O)(=O)c3ccc(C)c(C)c3)CC2)cc1 | -15 | 2 | 73* | -1 | 0 | -14
CS(=O)(=O)c1sc(C#N)c2c1C(=O)CC(c1ccccc1)C2 (stereo not given) | -10 | . | 107* | 1 | 0 | 0
CCOc1cc(/C=N/NC(=O)Cn2nc([N+](=O)[O-])cc2C)ccc1OCc1ccc(F)cc1 | -1 | -3 | 58 | 0 | -1 | 3
[N-]=C=C1C(=S)NC(=O)[C@H]([n+]2ccccc2)[C@H]1c1ccc(Cl)cc1 | -9 | . | 13 | -3 | 0 | 12*
CC(C)(C)c1ccc(C(=O)Nc2ccc(NC(=O)c3ccco3)cc2)cc1 | -12 | -1 | 73* | 0 | 0 | 6
SMILES | EBV gp42 block | WT yeast gro inh | CHOP inh | MPTP inh | TbMetRS inhib | NR3A LBD binder
S=c1[nH]nc(C2CC2c2ccc(Cl)cc2)n1-c1ccc(Cl)cc1 (stereo not given) | -1 | 76* | 50 | 2 | 0 | -3
O=[N+]([O-])c1ccc(/C=N/Nc2ccnc3cc(Cl)ccc23)o1 | . | . | . | 21 | 0 | 17*
C/C(N)=C(/C#N)C(=O)COC(=O)c1cc(S(=O)(=O)N2CCCCC2)ccc1C | -11 | 95* | 17 | 1 | 0 | -3
CSc1nc(NS(=O)(=O)c2cc(C)c(Cl)cc2Cl)nn1C | . | . | . | 0 | 0 | 0
Cn1c(SCC(=O)N2CCN(c3ccccc3)CC2)nnc1-c1ccncc1 | -20 | -12 | 23 | -2 | -2 | 11*
O=C(NCc1ccccc1Cl)C1CCC(=O)N(CC2CCCCC2)C1 (stereo not given) | . | . | . | 1 | 0 | 1
Cc1ccc(S(=O)(=O)Nc2nc3ccccc3nc2NCc2ccco2)cc1 | 18 | 18 | 10 | 0 | 0 | -12
Cc1ccc(NC(=O)c2cccc(S(=O)(=O)N3CCN(c4ccccc4)CC3)c2)nc1 | . | . | . | 2 | 0 | 28*
CCOC(=O)C1(C(F)(F)F)N=C(C(F)(F)F)Nc2cc(C)c(C)cc21 (stereo not given) | -1 | 3 | 34 | 0 | 0 | 0
COc1ccc(C(=O)NCC(=O)OCC(=O)Nc2c(C)n(C)n(-c3ccccc3)c2=O)cc1 | -62 | -22 | 46 | 2 | 0 | 5
Cc1cc(/C=C2\C(=N)N3N=C(C(C)C)SC3=NC2=O)c(C)n1Cc1ccccc1 | -16 | . | 3 | 5 | 0 | 1
O=C(Cn1cnc2c(oc3ccccc32)c1=O)NCc1ccccc1 | -4 | 12 | -7 | -1 | 0 | 1
CSc1nncn1/N=C/c1ccc2c(c1)OCO2 | -7 | 64* | 2 | -2 | 1 | -2
CSc1nc(C)cc(C)c1S(=O)(=O)c1ccccc1C | -5 | -5 | 50 | -2 | -1 | 1
Cc1cc(NC(=O)CC(C)(C)C)nc2c1c(=O)oc1ccccc12 | -28 | -6 | 74* | 3 | 0 | -11
COc1ccc2nc(C)cc(N3CCOCC3)c2c1 | 84* | -4 | -19 | 1 | 0 | -2
COc1ccc(-c2cc([C@H]3[C@@H]4C=CCC[C@@]4(C)C(=O)N3Cc3ccccc3)ccc2F)cc1 | 5 | . | 18 | 0 | 0 | 1
O=C(O)c1cccc(NC(=O)c2ccc(CN3C(=O)c4ccccc4C3=O)cc2)c1 | . | . | . | -1 | 0 | -1
C=CCSC1=N/C(=C\c2ccsc2)C(=O)S1 | -17 | 6 | 36 | 22 | 0 | 1
Cn1c(CNC(=O)CCNC(=O)c2cccc(Cl)c2)cc(=O)n(C)c1=O | . | . | . | -1 | 0 | 12*
Cc1nn(Cc2ccc(F)cc2)c2sc(C(=O)Nc3ccccc3N3CCOCC3)cc12 | -21 | 6 | -11 | -1 | -1 | 3
CC1CCCN(Cc2nc3c(c(=O)n(C)c(=O)n3C)n2CC(N)=O)C1 (stereo not given) | -1 | 98* | -25 | -1 | 0 | -1
COc1ccc(C2=Nc3ccc(C)cc3C(c3ccccc3)N2CC(=O)NN)cc1 (stereo not given) | -2 | -17 | -5 | -2 | 0 | -1
CN1CCC(NC(=O)Nc2cccc(C(F)(F)F)c2)CC1 | -22 | 6 | -4 | 3 | -1 | 0
COc1ccccc1Cn1c(=O)oc2ccccc21 | . | . | . | -1 | 0 | .
O=C(N/N=C/c1cccc(NC(=O)c2ccc(Cl)cc2)c1)c1ccc(O)cc1 | 0 | . | -22 | 1 | 1 | 29*
Cc1n[nH]c(C)c1CCC(=O)N/N=C/c1c[nH]c2ccccc12 | -5 | . | -1 | 1 | 0 | 4
CCN(CC)S(=O)(=O)c1cccc(-c2n[nH]c(=S)n2/N=C/c2ccc(OC)cc2)c1 | 0 | -4 | -15 | 1 | 0 | -5
